Experimental data from ChEMBL document CHEMBL3352352, “Structure-Based Drug Design of Novel, Potent, and Selective Azabenzimidazoles (ABI) as ATR Inhibitors” (ACS Med Chem Lett, 2015).
Values after ≈ are worked out from the molar mass of the structure shown. Active and inactive are the calls of the source. The calls are words filed in the database; no cut-off is given here.

Key:
[1] = target: Serine/threonine-protein kinase ATR (Homo sapiens, UniProt Q13535); test: Inhibition of human ATR using ATP substrate measured after 3 hrs
[2] = target: T1, Phosphatidylinositol 4,5-bisphosphate 3-kinase catalytic subunit alpha isoform (Homo sapiens, UniProt P42336); test: Inhibition of PI3Kalpha (unknown origin)
[3] = Solubility of the compound in PBS buffer at pH 7 by shake flask equilibrium solubility assay
[4] = Apparent permeability from basolateral to apical side in human Caco2 cells at 10 uM and pH 7.4; settings: Caco-2, pH 7.4
[5] = Volume of distribution at steady state in Sprague-Dawley rat at 2.5 mg/kg, iv and 5 mg/kg, po; assay type: ADME, organism-based; settings: in vivo, read-out: Vdss
[6] = Oral bioavailability in Sprague-Dawley rat at 5 mg/kg; assay type: ADME, organism-based; settings: in vivo
[7] = target: T2, Serine/threonine-protein kinase Chk1 (Homo sapiens, UniProt O14757); test: Inhibition of full-length Chk1 in HeLa S3 cells assessed as phosphorylation at Ser345 after 4 hrs; assay type: cell-based
T2 sequence (O14757 whole entry): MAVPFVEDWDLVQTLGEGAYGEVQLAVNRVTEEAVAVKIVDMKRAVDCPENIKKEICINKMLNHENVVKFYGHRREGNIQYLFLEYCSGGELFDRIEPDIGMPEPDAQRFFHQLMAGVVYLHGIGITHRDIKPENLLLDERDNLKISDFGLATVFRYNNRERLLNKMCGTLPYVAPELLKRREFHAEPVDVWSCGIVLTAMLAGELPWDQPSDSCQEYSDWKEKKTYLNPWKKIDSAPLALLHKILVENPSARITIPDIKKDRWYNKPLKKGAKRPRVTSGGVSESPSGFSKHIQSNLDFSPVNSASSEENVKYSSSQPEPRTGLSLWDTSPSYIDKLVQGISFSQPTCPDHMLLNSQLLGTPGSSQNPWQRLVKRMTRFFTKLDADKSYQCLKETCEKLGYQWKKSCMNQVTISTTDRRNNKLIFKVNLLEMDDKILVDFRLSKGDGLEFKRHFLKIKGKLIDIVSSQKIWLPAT
Procedure, shortened: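 HeLa S3 cells exposed to 1 µM gemcitabine together with test compound for 4 hr; read-out is Ser345-phosphorylated Chk1.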

[8] = Clearance in Sprague-Dawley rat at 2.5 mg/kg, iv and 5 mg/kg, po; assay type: ADME, organism-based; settings: in vivo
[9] = Apparent permeability from apical to basolateral side in human Caco2 cells at 10 uM and pH 7.4; settings: Caco-2, pH 7.4
[10] = target: Serine/threonine-protein kinase mTOR (Homo sapiens, UniProt P42345); test: Inhibition of mTOR (unknown origin)
Cytochrome P450 3A4 = Cytochrome P450 3A4 (Homo sapiens, UniProt P08684); test: Inhibition of CYP3A4 (unknown origin); assay type: ADME
[11] = Growth inhibition of human HT144 cells after 72 hrs by Cell Titer Glow assay; assay type: functional, cell-based; settings: HT-144, 72 h
Procedure, shortened: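 Cell Titer Glo viability read-out after 72 hr continuous compound exposure.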

[12] = target: Voltage-gated inwardly rectifying potassium channel KCNH2 (Homo sapiens, UniProt Q12809); test: Inhibition of human ERG channel by dofetilide binding assay
Cytochrome P450 1A2 [13] = target: T3, Cytochrome P450 1A2 (Homo sapiens, UniProt P05177); test: Inhibition of CYP1A2 (unknown origin); assay type: ADME
T3 sequence (P05177 whole entry): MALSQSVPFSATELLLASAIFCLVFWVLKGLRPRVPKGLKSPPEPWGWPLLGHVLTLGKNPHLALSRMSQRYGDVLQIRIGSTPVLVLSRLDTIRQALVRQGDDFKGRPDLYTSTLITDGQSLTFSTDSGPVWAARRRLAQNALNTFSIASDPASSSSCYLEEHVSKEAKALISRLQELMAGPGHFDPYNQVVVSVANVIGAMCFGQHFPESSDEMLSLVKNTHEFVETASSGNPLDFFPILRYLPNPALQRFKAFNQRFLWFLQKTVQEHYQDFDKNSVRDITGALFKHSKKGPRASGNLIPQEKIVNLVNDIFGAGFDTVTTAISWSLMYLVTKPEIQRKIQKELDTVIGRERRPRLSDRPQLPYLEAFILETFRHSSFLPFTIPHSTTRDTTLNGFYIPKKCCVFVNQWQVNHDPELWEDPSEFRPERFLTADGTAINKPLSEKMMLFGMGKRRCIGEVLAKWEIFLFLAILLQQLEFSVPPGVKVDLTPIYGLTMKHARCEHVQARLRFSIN

[14] = target: T4, Serine-protein kinase ATM (Homo sapiens, UniProt Q13315); test: Inhibition of ATM (unknown origin)
Cytochrome P450 2D6 [15] = target: T5, Cytochrome P450 2D6 (Homo sapiens, UniProt P10635); test: Inhibition of CYP2D6 (unknown origin); assay type: ADME
[16] = Half life in Sprague-Dawley rat at 2.5 mg/kg, iv and 2.5 mg/kg, po; settings: in vivo
Cytochrome P450 2C9 [17] = target: T6, Cytochrome P450 2C9 (Homo sapiens, UniProt P11712); test: Inhibition of CYP2C9 (unknown origin); assay type: ADME
[18] = target: T7, DNA-dependent protein kinase catalytic subunit (Homo sapiens, UniProt P78527); test: Inhibition of DNAPK (unknown origin)
[19] = Intrinsic clearance in mouse liver microsomes; assay type: ADME; settings: read-out: CLH
Procedure, shortened: (§1)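 Liver microsomes from mouse, rat or human; intrinsic clearance scaled to hepatic blood flow.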

[20] = Intrinsic clearance in rat liver microsomes; assay type: ADME; settings: read-out: CLH; procedure, shortened: as §1
[21] = Intrinsic clearance in human liver microsomes; assay type: ADME; settings: read-out: CLH; procedure, shortened: as §1
[22] = target: T4, Serine-protein kinase ATM; test: Inhibition of ATM (unknown origin) at 2 uM
[23] = target: Phosphatidylinositol 4,5-bisphosphate 3-kinase catalytic subunit beta isoform (Homo sapiens) (UniProt P42338); test: Inhibition of PI3Kbeta (unknown origin) at <8 uM
[24] = target: Phosphatidylinositol 4,5-bisphosphate 3-kinase catalytic subunit gamma isoform (Homo sapiens) (UniProt P48736); test: Inhibition of PI3Kgamma (unknown origin) at <8 uM
[25] = target: T7, DNA-dependent protein kinase catalytic subunit; test: Inhibition of DNAPK (unknown origin) at 10 uM
Cytochrome P450 2D6 [26] = target: T5, Cytochrome P450 2D6; test: Time dependent inhibition of CYP2D6 in human liver microsomes; assay type: ADME; settings: TDE = time-dependent effect
[27] = target: T8, Phosphatidylinositol 4,5-bisphosphate 3-kinase catalytic subunit delta isoform (Homo sapiens) (UniProt O00329); test: Inhibition of PI3Kdelta (unknown origin) at <8 uM
T8 sequence (whole entry): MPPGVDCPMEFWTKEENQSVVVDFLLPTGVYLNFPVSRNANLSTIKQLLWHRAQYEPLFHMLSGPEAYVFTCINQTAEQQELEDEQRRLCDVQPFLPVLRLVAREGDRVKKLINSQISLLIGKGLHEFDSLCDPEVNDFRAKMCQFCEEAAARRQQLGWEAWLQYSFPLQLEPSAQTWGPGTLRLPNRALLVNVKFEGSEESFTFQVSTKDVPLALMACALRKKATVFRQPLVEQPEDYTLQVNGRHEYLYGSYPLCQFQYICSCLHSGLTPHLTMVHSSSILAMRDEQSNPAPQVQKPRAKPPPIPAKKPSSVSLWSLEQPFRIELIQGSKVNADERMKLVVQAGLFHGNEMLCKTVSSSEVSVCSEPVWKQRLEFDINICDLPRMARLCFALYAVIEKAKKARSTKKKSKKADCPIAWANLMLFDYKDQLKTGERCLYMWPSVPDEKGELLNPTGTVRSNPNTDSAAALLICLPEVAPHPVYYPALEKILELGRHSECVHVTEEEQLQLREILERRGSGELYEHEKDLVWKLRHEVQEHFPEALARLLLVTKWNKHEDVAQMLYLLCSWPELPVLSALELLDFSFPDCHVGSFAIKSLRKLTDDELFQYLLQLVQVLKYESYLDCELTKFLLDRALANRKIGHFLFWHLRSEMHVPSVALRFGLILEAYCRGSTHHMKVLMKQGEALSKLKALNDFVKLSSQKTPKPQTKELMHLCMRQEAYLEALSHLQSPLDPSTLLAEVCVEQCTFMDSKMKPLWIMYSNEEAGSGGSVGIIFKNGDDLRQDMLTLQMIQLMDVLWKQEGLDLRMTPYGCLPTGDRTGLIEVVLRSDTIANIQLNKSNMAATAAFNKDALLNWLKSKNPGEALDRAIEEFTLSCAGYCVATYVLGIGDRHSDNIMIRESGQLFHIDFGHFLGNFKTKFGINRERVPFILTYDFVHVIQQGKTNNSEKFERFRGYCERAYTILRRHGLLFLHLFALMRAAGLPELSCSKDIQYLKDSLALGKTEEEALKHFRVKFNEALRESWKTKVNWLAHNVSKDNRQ

[28] = target: T1, Phosphatidylinositol 4,5-bisphosphate 3-kinase catalytic subunit alpha isoform; test: Inhibition of PI3Kalpha (unknown origin) at <8 uM
Cytochrome P450 1A2 [29] = target: T3, Cytochrome P450 1A2; test: Time dependent inhibition of CYP1A2 in human liver microsomes; assay type: ADME; settings: TDE = time-dependent effect
Cytochrome P450 2C9 [30] = target: T6, Cytochrome P450 2C9; test: Time dependent inhibition of CYP2C9 in human liver microsomes; assay type: ADME; settings: TDE = time-dependent effect

T6 sequence (P11712 whole entry): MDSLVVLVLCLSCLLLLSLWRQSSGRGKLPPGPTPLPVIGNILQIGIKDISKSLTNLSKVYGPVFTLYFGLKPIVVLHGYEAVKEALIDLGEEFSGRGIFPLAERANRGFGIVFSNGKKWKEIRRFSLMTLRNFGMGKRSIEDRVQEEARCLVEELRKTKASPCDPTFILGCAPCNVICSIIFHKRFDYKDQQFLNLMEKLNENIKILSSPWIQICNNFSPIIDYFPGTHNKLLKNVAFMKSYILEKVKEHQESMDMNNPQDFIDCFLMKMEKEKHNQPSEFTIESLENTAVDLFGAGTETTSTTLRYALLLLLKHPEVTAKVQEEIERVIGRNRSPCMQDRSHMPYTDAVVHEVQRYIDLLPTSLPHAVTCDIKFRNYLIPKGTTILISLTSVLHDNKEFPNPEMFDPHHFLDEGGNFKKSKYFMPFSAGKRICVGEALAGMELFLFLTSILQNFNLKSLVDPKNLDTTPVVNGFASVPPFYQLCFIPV
T1 sequence (P42336 whole entry, canonical isoform): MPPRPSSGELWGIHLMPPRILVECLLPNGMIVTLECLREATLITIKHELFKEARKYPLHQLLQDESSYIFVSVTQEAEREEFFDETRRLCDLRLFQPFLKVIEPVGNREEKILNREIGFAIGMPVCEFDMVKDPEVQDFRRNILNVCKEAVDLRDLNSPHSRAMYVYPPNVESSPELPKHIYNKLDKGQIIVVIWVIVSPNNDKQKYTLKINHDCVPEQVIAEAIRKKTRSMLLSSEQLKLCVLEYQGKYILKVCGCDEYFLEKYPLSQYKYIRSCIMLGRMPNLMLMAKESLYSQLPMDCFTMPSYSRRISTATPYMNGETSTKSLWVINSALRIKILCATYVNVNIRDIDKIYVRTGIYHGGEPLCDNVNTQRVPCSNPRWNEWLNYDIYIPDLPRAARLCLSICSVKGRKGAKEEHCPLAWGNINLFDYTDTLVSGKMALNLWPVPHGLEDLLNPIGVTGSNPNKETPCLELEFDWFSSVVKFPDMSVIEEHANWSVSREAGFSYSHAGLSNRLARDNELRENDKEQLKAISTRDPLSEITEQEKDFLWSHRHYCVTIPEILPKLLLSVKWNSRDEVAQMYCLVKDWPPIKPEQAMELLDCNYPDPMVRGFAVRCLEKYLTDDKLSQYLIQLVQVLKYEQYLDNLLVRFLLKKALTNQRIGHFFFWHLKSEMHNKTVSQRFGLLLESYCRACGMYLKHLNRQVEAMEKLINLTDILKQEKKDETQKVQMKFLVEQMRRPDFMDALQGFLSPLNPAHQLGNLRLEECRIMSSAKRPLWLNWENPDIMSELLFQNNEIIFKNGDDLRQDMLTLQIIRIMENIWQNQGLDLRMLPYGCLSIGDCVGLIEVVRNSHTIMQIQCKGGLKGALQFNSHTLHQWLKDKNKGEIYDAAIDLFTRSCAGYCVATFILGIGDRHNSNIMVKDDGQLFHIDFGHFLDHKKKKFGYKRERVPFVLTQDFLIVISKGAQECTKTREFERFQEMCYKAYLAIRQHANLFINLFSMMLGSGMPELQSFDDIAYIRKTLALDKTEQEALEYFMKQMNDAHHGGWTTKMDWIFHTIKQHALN
T5 sequence (P10635 whole entry): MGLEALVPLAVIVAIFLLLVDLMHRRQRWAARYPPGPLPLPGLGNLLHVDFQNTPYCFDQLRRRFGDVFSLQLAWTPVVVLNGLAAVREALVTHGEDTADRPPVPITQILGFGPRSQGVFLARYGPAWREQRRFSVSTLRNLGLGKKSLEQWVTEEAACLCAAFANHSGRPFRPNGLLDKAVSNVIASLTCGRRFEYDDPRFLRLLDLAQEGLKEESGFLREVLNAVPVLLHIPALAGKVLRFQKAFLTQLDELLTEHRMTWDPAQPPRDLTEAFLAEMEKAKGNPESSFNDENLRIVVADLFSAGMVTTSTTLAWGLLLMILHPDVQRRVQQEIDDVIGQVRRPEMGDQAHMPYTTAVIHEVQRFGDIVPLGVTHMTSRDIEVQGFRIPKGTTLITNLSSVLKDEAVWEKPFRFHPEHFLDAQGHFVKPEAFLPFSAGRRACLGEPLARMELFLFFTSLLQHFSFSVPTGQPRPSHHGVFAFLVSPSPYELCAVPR
Chain of Serine/threonine-protein kinase ATR (Q13535 whole entry, canonical isoform): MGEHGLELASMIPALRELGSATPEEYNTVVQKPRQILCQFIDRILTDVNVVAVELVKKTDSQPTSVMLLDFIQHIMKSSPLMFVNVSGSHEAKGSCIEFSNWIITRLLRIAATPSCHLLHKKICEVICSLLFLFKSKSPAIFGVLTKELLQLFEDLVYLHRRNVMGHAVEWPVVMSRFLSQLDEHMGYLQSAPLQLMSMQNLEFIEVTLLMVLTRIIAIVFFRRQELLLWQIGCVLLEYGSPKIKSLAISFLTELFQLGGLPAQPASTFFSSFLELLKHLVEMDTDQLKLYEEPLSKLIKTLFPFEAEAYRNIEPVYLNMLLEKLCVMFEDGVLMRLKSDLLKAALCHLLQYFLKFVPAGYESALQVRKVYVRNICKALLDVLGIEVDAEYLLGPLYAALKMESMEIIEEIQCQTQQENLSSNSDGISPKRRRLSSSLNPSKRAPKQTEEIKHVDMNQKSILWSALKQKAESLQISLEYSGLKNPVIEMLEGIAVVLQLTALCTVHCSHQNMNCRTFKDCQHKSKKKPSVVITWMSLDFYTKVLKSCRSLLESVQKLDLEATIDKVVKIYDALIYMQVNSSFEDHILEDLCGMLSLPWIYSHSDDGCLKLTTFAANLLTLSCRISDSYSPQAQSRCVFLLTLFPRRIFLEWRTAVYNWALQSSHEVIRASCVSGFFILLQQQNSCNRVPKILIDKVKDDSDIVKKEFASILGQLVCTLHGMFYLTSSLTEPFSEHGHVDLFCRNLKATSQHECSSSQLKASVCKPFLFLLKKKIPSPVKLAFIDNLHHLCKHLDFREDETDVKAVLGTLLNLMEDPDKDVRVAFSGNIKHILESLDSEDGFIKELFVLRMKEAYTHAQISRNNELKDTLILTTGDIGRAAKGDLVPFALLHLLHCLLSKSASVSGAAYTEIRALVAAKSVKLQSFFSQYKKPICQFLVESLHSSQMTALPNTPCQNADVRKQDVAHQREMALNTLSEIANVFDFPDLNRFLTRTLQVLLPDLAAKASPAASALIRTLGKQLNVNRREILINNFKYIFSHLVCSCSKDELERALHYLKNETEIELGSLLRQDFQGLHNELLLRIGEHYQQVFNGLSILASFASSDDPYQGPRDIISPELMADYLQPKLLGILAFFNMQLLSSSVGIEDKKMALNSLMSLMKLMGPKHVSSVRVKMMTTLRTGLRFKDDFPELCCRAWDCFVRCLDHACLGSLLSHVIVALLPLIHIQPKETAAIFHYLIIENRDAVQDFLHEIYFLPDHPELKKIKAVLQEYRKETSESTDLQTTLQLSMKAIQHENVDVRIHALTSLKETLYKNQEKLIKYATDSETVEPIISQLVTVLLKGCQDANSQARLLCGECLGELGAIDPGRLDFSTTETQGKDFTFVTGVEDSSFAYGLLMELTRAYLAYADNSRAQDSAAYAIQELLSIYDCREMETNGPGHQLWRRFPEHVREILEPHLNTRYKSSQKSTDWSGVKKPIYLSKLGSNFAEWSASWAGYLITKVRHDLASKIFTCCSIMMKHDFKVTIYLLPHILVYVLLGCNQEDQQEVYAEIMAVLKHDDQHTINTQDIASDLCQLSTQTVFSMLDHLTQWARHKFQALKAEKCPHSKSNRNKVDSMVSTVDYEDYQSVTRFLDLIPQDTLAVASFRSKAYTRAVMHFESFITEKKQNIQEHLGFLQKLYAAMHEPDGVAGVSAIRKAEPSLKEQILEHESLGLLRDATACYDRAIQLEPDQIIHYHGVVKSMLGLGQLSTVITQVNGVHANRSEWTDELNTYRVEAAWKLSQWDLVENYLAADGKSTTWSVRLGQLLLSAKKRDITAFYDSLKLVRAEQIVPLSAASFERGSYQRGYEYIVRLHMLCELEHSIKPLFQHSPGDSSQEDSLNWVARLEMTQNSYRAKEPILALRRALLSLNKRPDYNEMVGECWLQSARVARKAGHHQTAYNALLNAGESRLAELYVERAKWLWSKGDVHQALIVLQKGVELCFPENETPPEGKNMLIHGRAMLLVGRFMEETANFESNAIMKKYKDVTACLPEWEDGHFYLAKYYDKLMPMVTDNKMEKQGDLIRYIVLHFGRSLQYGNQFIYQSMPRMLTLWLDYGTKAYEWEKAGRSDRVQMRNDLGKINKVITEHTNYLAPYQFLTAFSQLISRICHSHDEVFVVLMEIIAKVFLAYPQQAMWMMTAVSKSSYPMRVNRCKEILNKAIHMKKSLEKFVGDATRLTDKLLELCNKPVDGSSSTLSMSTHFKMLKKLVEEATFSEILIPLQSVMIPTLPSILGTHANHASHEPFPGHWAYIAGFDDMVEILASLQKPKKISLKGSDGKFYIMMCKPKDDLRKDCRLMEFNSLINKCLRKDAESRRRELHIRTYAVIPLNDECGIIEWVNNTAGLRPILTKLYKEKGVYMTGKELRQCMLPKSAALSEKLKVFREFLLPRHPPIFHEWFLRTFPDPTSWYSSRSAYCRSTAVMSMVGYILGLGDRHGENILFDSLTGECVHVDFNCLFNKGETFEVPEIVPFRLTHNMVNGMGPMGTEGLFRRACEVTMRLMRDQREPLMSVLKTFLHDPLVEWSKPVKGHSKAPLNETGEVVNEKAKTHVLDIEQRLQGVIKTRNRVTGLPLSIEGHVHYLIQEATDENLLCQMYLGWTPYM

c1cc(-c2cc3nccn3c(N3CCOCC3)n2)c2cc[nH]c2c1
IC50 [1]: 0.096 µM | IC50 [2]: > 10 µM | solubility thermodynamic [3]: 56 µM (≈ 17.9 µg/mL)

C[C@@H]1COCCN1c1nc(-c2cccc3[nH]ccc23)cc2nccn12
IC50 [1]: 0.095 µM | IC50 [2]: > 10 µM

C[C@@H]1COCCN1c1nc(-c2c(F)ncc3[nH]ccc23)cc2c1ncn2C
Papp B→A at 10 µM [4]: 38 ×10⁻⁶ cm/s | Vd [5]: 1.2 L/kg | bioavailability [6]: 66% | IC50 [7]: 0.096 µM | IC50 [1]: 0.0001 µM | clearance [8]: 20 mL/min/kg | solubility thermodynamic [3]: > 2300 µM | Papp A→B at 10 µM [9]: 38 ×10⁻⁶ cm/s

c1cc(-c2cc3c(ncn3CC3CC3)c(N3CCOCC3)n2)c2cc[nH]c2c1
IC50 [1]: 0.026 µM | IC50 [2]: > 10 µM

C[C@@H]1COCCN1c1nc(-c2cnc(N)nc2)cc2c1ncn2CS(C)(=O)=O
IC50 [1]: 0.006 µM

CS(=O)(=O)Cn1cnc2c(N3C4CCC3COC4)nc(-c3cncc4[nH]ccc34)cc21
IC50 [1]: 0.034 µM

CS(=O)(=O)Cn1cnc2c(N3C4CCC3COC4)nc(-c3cnc(N)nc3)cc21
IC50 [1]: 0.19 µM

O=C(NC1CC1)c1cn2c(N3CCOCC3)nc(-c3cccc4[nH]ccc34)cc2n1
IC50 [1]: 0.039 µM

C[C@@H]1COCCN1c1nc(-c2cccc3[nH]ccc23)cc2c1ncn2CS(C)(=O)=O
EC50 [7]: 0.57 µM | IC50 [1]: 0.001 µM

C[C@@H]1COCCN1c1nc(-c2cncc3[nH]ccc23)cc2c1ncn2C
Vd [5]: 2.3 L/kg | bioavailability [6]: 18% | IC50 [7]: 0.084 µM | clearance [8]: 49 mL/min/kg | IC50 [10]: 7.5 µM

C[C@@H]1COCCN1c1nc(-c2nncc3[nH]ccc23)cc2c1ncn2C
Papp B→A at 10 µM [4]: 38 ×10⁻⁶ cm/s | Vd [5]: 1.8 L/kg | bioavailability [6]: 7.5% | IC50 (Cytochrome P450 3A4): > 24 µM | IC50 [1]: 0.0005 µM | IC50 [11]: 0.35 µM | clearance [8]: 34 mL/min/kg | IC50 [12]: > 30 µM | IC50 (Cytochrome P450 1A2 [13]): > 24 µM | IC50 [14]: 15 µM | IC50 [10]: > 13 µM | IC50 (Cytochrome P450 2D6 [15]): > 24 µM | half-life [16]: 2 h | solubility thermodynamic [3]: > 2400 µM | Papp A→B at 10 µM [9]: 3.6 ×10⁻⁶ cm/s | IC50 (Cytochrome P450 2C9 [17]): > 24 µM | IC50 [18]: > 25 µM

CS(=O)(=O)Cn1cnc2c(N3CCOCC3)nc(-c3cccc4[nH]ccc34)cc21
Papp B→A at 10 µM [4]: 58 ×10⁻⁶ cm/s | bioavailability [6]: 96% | EC50 [7]: 3.3 µM | IC50 [1]: 0.005 µM | CLint scaled [19]: 31 mL/min/kg | clearance [8]: 14 mL/min/kg | IC50 [2]: > 10 µM | CLint scaled [20]: 30 mL/min/kg | CLint scaled [21]: 6 mL/min/kg | solubility thermodynamic [3]: 193 µM (≈ 79.4 µg/mL) | Papp A→B at 10 µM [9]: 14 ×10⁻⁶ cm/s

C[C@@H]1COCCN1c1nc(-c2cncc3[nH]ccc23)cc2c1ncn2[C@@H](C)S(C)(=O)=O
Papp B→A at 10 µM [4]: 37 ×10⁻⁶ cm/s | inhibition [22]: inactive | IC50 [7]: 0.08 µM | IC50 (Cytochrome P450 3A4): > 40 µM | inhibition [23]: inactive | IC50 [1]: 0.0002 µM | clearance [8]: 114 mL/min/kg | inhibition [24]: inactive | IC50 (Cytochrome P450 1A2 [13]): > 40 µM | inhibition [25]: inactive | IC50 [10]: > 4.6 µM | IC50 (Cytochrome P450 2D6 [15]): > 40 µM | solubility thermodynamic [3]: > 770 µM | inhibition (INH) (Cytochrome P450 2D6 [26]): tde | inhibition [27]: inactive | inhibition [28]: inactive | Papp A→B at 10 µM [9]: 2 ×10⁻⁶ cm/s | IC50 (Cytochrome P450 2C9 [17]): > 40 µM | inhibition (INH) (Cytochrome P450 1A2 [29]): tde | inhibition (INH) (Cytochrome P450 2C9 [30]): tde
